# Experimental data as given in ChEMBL document CHEMBL4811254, “Beyond Basicity: Discovery of Nonbasic DENV-2 Protease Inhibitors with Potent Activity in Cell Culture” (J Med Chem, 2021).
# Activity calls are given as the source filed them.
# Assays:
# [1] = biological target: Genome polyprotein (dengue virus type 2) (UniProt P29990); assay: Inhibition of DENV2 NS2B-NS3 protease expressed in Escherichia coli BL21 lambda(DE3) using FRET substrate preincubated with enzyme for 15 mins in presence of detergent CHAPS followed by substrate addition for 15 mins by fluorescence based analysis; conditions: time 30.0 min
# Trypsin (Homo sapiens) = Trypsin (Homo sapiens) (UniProt P07477+P07478+P35030); assay: Inhibition of trypsin (unknown origin) using Boc-Val-Pro-Arg-AMC as substrate at 50 uM preincubated with enzyme for 15 mins followed by substrate addition and measured for 15 mins by fluorimetric assay; format: protein assay; conditions: time 30.0 min
# [2] = Passive membrane permeability of the compound in phosphate buffered saline assessed as mass retention of the compound at 200 uM incubated for 5 hrs by PAMPA assay based HPLC analysis; format: ADME
# Summary of the method: (§1)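 Precoated trilayer PAMPA, 5 h incubation. Acceptor and donor concentrations measured after 5 h. Permeability and mass retention calculated by a literature method.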
# Genome polyprotein [3] = biological target: T1, Genome polyprotein (dengue virus type 2, UniProt P29990); assay: Inhibition of NS2B-NS3 protease in DENV2proHeLa system assessed as inhibition of luciferase signal incubated for 24 hrs by luciferase reporter gene assay; format: cell-based, HeLa
# Summary of the method: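 HeLa cells stably carrying the reporter system, 2 × 10⁴ per well, given inhibitor at seeding and held 24 h at 37 °C. Cells lysed 15 min at room temperature. Luciferase read for 5 s after injecting coelenterazine (2.75 μM in PBS). Triplicate wells per concentration; percent inhibition taken against untreated cells. EC50/EC90 from 4-parameter dose-response fit, background from cell-free wells subtracted.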
# [4] = Passive membrane permeability of the compound in phosphate buffered saline at 200 uM incubated for 5 hrs by PAMPA assay based HPLC analysis; format: ADME; conditions: PAMPA, read-out: permeability; summary of the method: as §1
# Huh-7 = assay: Cytotoxicity against human Huh-7 cells assessed as reduction in cell viability at 12.5 uM incubated for 48 hrs by CellTiter-Blue assay; format: cell-based; conditions: huh-7, 48 h
# Summary of the method: (§2)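 Viability by CellTiter-Blue in HeLa or Huh-7 cells exposed to compound dilutions. Plates run in parallel with the reporter assay (HeLa) or the virus titer assay (Huh-7).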
# dengue virus type 2 [5] = assay: (§3) Antiviral activity against DENV2 infected in human Huh7 cells assessed as reduction in virus titer in cell supernatant by measuring inhibition of plaque formation using VeroE6 cells at 12.5 uM preincubated with viral infected Huh7 cells for 48 hrs and measured following infection of VeroE6 cells with supernatants for 7 days by plaque assay based crystal violet staining analysis; format: functional; conditions: Huh-7, 216 h, time 9 day
# Summary of the method: (§4)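 Huh-7 cells seeded at 1 × 10⁴/well and incubated overnight. Infected with DENV-2 at MOI 1 for 2 h, then medium changed and compound added. […] Pooled supernatants titred by plaque assay on VeroE6 cells: 10⁻¹ to 10⁻⁶ dilutions, 1 h infection, 7 days, formaldehyde fix, crystal violet.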
# [6] = biological target: Prothrombin (Homo sapiens) (UniProt P00734); assay: Inhibition of thrombin in human plasma using Boc-Val-Pro-Arg-AMC as substrate at 25 uM preincubated with enzyme for 15 mins followed by substrate addition and measured for 15 mins by fluorimetric assay; format: cell-free; conditions: time 30.0 min
# [7] = biological target: Genome polyprotein (dengue virus type 2) (UniProt P29990); assay: Inhibition of NS2B-NS3 protease in DENV2proHeLa system assessed as inhibition of luciferase signal at 12.5 uM incubated for 24 hrs by luciferase reporter gene assay; format: cell-based; conditions: HeLa
# Summary of the method: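 Stable DENV2proHeLa cells seeded at 2 × 10⁴/well and dosed immediately, then incubated 24 h at 37 °C. Cells lysed 15 min at room temperature. Luciferase read with coelenterazine (2.75 μM in PBS) injection, luminescence 5 s. Triplicates; percent inhibition calculated relative to untreated control; background from cell-free wells.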
# [8] = Passive membrane permeability of the compound in phosphate buffered saline assessed as concentration of the compound in donor plate at 200 uM incubated for 5 hrs by PAMPA assay based HPLC analysis; format: ADME; summary of the method: as §1
# [9] = Passive membrane permeability of the compound in phosphate buffered saline assessed as concentration of the compound in acceptor plate at 200 uM incubated for 5 hrs by PAMPA assay based HPLC analysis; format: ADME; summary of the method: as §1
# [10] = Cytotoxicity against human HeLa cells assessed as reduction in cell viability incubated for 24 hrs by CellTiter-Blue assay; format: cell-based; summary of the method: as §2
# [11] = Stability of the compound assessed as bovine pancreas trypsin-mediated parent compound depletion at 0.1 mg/ml incubated for 120 mins by HPLC analysis; format: ADME, Bos taurus; conditions: cattle
# Summary of the method: (§5)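 Compound incubated with α-chymotrypsin or bovine trypsin in buffer for 120 min at 37 °C; parent compound depletion monitored.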
# [12] = biological target: Genome polyprotein (West Nile virus) (UniProt P06935); assay: Inhibition of WNV NS2B-NS3 protease expressed in Escherichia coli BL21 lambda(DE3) using FRET substrate preincubated with enzyme for 15 mins in presence of detergent CHAPS followed by substrate addition for 15 mins by fluorescence based analysis; conditions: time 30.0 min
# Sequence of Genome polyprotein (West Nile virus) (P06935 whole entry): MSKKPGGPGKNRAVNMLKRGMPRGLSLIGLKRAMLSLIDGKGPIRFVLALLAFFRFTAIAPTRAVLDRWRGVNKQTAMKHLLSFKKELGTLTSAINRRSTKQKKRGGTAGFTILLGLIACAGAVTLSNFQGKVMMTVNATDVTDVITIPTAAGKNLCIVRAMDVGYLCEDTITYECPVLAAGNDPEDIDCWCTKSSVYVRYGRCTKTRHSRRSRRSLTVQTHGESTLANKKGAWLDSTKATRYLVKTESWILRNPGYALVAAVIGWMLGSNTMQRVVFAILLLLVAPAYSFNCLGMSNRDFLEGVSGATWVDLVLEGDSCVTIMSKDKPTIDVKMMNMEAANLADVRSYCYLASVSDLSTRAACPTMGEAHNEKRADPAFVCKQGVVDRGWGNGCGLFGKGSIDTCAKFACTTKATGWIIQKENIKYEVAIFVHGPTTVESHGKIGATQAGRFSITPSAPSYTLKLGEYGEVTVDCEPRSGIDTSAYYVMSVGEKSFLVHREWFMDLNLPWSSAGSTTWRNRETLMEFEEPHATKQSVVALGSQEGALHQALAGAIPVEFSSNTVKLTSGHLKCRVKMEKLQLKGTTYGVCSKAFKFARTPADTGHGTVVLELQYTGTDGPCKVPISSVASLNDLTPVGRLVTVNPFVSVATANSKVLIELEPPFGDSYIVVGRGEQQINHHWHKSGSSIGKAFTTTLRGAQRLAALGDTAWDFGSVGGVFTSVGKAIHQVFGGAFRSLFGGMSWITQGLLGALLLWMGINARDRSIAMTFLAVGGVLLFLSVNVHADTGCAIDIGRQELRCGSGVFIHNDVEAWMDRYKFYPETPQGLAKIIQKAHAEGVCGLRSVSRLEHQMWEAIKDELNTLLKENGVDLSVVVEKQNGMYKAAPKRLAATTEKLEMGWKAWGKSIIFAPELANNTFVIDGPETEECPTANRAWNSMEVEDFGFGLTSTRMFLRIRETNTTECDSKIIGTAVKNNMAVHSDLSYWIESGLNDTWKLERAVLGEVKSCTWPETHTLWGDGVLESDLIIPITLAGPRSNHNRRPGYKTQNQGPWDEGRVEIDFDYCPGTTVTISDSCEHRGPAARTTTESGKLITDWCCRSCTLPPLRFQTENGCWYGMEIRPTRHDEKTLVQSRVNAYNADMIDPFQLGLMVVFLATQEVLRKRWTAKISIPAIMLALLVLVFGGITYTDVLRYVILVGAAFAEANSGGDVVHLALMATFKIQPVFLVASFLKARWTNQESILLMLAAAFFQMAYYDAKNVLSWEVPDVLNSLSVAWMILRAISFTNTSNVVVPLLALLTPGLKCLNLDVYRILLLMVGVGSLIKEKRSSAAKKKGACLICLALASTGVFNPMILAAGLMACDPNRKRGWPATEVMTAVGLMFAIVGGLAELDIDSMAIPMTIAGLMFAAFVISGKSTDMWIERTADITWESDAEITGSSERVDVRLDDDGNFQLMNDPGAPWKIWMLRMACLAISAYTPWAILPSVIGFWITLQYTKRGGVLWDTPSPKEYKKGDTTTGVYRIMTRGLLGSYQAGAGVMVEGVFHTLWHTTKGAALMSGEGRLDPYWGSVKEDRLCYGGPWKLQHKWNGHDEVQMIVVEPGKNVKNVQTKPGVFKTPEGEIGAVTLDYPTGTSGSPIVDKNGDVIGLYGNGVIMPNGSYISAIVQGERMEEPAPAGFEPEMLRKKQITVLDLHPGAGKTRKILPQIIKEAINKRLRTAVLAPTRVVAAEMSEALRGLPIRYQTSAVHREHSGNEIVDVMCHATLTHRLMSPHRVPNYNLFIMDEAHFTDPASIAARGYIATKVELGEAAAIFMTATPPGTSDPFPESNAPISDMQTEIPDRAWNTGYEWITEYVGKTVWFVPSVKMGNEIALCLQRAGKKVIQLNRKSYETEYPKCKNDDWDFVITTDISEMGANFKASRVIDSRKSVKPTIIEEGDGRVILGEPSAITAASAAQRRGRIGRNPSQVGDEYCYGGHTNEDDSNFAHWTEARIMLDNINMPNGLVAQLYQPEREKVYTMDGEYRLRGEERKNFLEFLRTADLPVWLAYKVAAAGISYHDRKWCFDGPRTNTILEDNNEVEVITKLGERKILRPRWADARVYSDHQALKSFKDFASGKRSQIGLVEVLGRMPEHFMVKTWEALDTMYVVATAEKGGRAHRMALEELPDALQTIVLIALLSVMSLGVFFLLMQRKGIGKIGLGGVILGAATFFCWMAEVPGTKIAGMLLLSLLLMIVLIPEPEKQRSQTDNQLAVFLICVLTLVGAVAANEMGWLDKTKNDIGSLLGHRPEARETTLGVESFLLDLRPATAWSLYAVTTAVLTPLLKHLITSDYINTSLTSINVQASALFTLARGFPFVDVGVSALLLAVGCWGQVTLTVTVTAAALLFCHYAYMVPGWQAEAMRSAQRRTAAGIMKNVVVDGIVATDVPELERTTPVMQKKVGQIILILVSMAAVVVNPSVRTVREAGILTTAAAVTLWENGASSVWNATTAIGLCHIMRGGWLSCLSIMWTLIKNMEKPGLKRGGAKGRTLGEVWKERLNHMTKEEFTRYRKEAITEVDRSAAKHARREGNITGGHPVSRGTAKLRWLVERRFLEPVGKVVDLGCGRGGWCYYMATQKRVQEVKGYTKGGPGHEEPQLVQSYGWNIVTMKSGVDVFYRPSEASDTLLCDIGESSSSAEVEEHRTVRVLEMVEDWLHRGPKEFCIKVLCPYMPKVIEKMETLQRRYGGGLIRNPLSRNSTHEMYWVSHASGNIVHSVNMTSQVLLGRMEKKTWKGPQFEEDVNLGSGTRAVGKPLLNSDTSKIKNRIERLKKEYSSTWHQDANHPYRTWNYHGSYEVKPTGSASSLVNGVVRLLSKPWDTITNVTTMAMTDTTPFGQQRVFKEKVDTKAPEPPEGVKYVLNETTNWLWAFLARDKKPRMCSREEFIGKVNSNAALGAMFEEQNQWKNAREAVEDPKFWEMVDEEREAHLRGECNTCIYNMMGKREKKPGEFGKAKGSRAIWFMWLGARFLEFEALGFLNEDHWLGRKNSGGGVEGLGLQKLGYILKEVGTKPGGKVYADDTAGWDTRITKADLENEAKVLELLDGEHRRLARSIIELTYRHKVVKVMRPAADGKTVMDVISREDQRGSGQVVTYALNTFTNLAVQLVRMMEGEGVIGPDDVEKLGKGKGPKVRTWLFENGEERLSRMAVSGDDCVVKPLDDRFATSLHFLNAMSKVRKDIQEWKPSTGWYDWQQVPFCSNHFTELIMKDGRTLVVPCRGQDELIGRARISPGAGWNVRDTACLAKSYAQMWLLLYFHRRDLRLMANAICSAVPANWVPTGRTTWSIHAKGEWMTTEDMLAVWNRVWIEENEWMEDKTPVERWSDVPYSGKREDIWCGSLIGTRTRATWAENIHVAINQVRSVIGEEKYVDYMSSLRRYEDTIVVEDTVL
# dengue virus type 2 [13] = assay: as §3, with “cells” for “cells at 12.5 uM”; format: functional, organism-based, Huh-7; conditions: for EC50: Huh-7; for EC90: Huh-7, 216 h, time 9 day; summary of the method: as §4
# [14] = biological target: Genome polyprotein (dengue virus type 2) (UniProt P29990); assay: Binding affinity to DENV2 NS2B-NS3 protease expressed in Escherichia coli BL21 lambda(DE3) assessed as quenching of fluorescence of tryptophan residue of the enzyme at 50 uM incubated for 1 hr in presence of aprotinin by tryptophan fluorescence quenching assay
# [15] = biological target: Genome polyprotein (dengue virus type 2) (UniProt P29990); assay: Binding affinity to DENV2 NS2B-NS3 protease expressed in Escherichia coli BL21 lambda(DE3) assessed as quenching of fluorescence of tryptophan residue of the enzyme incubated for 1 hr by tryptophan fluorescence quenching assay; conditions: dose 10-50 µM
# Summary of the method: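 Compound added to isolated DENV-2 protease; tryptophan fluorescence quenching monitored across concentrations. Aprotinin added as active-site competitor to test displacement.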
# [16] = Stability of the compound assessed as bovine pancreas alphachymotrypsin-mediated parent compound depletion by measuring parent compound remaining at 0.1 mg/ml incubated for 120 mins by HPLC analysis; format: ADME, Bos taurus; conditions: cattle, bovine pancreas alpha-chymotrypsin, read-out: Stabilty; summary of the method: as §5
# Genome polyprotein [17] = biological target: T1, Genome polyprotein; assay: Competitive inhibition of DENV2 NS2B-NS3 protease expressed in Escherichia coli BL21 lambda(DE3) using FRET substrate preincubated with enzyme for 15 mins followed by varying concentrations of substrate addition for 15 mins by Cheng-Prusoff plot analysis
# [18] = Selectivity index, ratio of CC50 for human HeLa cells to EC50 for inhibition of NS2B-NS3 protease in DENV2proHeLa system; format: toxicity; conditions: read-out: Ratio CC50/EC50
SMILES,inhibition [1],inhibition (Trypsin (Homo sapiens)),Activity [2] [%],EC50 (Genome polyprotein [3]) [µM],"Papp at 5 h, 200 µM [4] [×10⁻⁶ cm/s]",Activity (Huh-7) [%],inhibition at 12.5 µM (dengue virus type 2 [5]) [%],inhibition [6],inhibition [7] [%],Activity [8] [µM],Activity [9] [µM],CC50 at 24 h [10] [µM],inhibition [12],further results
NC(=O)c1ccc(CNC(=O)[C@@H](NC(=O)c2ccc(Oc3ccccc3)cc2)c2ccc(OCc3ccccc3)cc2)cc1,Active,inactive,8.9,1,0.61,61.4,90,inactive,82,180,3,18,–,–
N=C(N)NCCC[C@H](NC(=O)c1ccccc1)C(=O)NC(CCCCN)C(=O)NC(C(N)=O)c1ccc(OCc2ccccc2)cc1 (stereo not given in full),Active,–,–,–,–,< 20,50,–,–,–,–,–,Active,"Stabilty ([11]; isolated protein, 2 h): Unstable"
CCCCCC(=O)N[C@H](C(=O)NCc1ccc(C(N)=O)cc1)c1ccc(OCc2c(Cl)cccc2Cl)cc1,Active,inactive,–,8.3,–,–,–,inactive,71,–,–,> 50,Active,–
NC(=O)c1cccc(NC(=O)[C@@H](NC(=O)c2ccc(Oc3cccc4c3C(=O)CC4)cc2)c2ccc(OCc3ccccc3)cc2)c1,–,inactive,–,3.9,–,–,–,inactive,57,–,–,> 100,Active,–
NC(=O)c1ccc(CNC(=O)[C@@H](NC(=O)c2ccc(OCc3ccccc3)cc2)c2ccc(OCc3ccccc3)cc2)cc1,Active,inactive,–,4,–,–,–,inactive,64,–,–,> 25,Active,–
NC(=O)c1cccc(NC(=O)[C@@H](NC(=O)c2ccc(Oc3ccc4c(c3)OCO4)cc2)c2ccc(OCc3ccccc3)cc2)c1,Active,inactive,8.7,1.5,0.8,< 20,98,inactive,78,180,3.7,> 100,–,EC50 (dengue virus type 2 [13]): 2.2 µM; EC90 (dengue virus type 2 [13]): 6.8 µM
NC(=O)c1cccc(NC(=O)[C@@H](NC(=O)c2ccc(-c3ccco3)cc2)c2ccc(OCc3ccccc3)cc2)c1,–,inactive,15,1.7,0.45,< 20,59,inactive,76,169,2.1,> 50,–,Activity [14]: inactive; Activity [15]: Active
N#Cc1ccc(Oc2ccc(C(=O)N[C@H](C(=O)Nc3cccc(C(N)=O)c3)c3ccc(OCc4ccccc4)cc3)cc2)cc1,Active,inactive,9.9,1,1,< 20,88,inactive,79,177,4.5,> 100,Active,EC50 (dengue virus type 2 [13]): 0.66 µM; EC90 (dengue virus type 2 [13]): 8 µM
NC(=O)c1cccc(NC(=O)[C@@H](NC(=O)c2ccc(-c3cncnc3)cc2)c2ccc(OCc3ccccc3)cc2)c1,Active,inactive,–,8.1,–,–,–,inactive,59,–,–,> 50,Active,–
NC(=O)c1ccc(CNC(=O)[C@@H](NC(=O)c2ccc(-c3cccs3)s2)c2ccc(OCc3ccccc3)cc2)cc1,–,inactive,–,6.2,–,–,–,inactive,63,–,–,> 100,–,Activity [14]: inactive; Activity [15]: Active
NC(=O)c1cccc(NC(=O)[C@@H](NC(=O)c2ccc(C(=O)c3ccccc3)cc2)c2ccc(OCc3ccccc3)cc2)c1,Active,inactive,8.1,0.39,1.8,< 20,100,inactive,76,178,8.6,> 100,–,"remaining at 2 h, 0.1 mg/ml [16]: 70%; metabolised at 2 h, 0.1 mg/ml ([11]; bovine pancreas trypsin, read-out: Drug degradation): 25%; EC50 (dengue virus type 2 [13]): 1.1 µM; EC90 (dengue virus type 2 [13]): 4.6 µM; Ki (Genome polyprotein [17]): 3.5 µM"
NC(=O)c1cccc(NC(=O)[C@@H](NC(=O)c2ccc(Oc3ccc4c(c3)OCCO4)cc2)c2ccc(OCc3ccccc3)cc2)c1,Active,inactive,–,3.8,–,–,–,inactive,61,–,–,> 100,Active,–
NC(=O)c1cccc(NC(=O)[C@@H](NC(=O)c2ccc(Oc3ccc(Cl)cc3)cc2)c2ccc(OCc3ccccc3)cc2)c1,–,inactive,–,0.58,–,–,–,inactive,86,–,–,96,–,selectivity ratio [18]: > 140
COc1ccccc1Oc1ccc(C(=O)N[C@H](C(=O)Nc2cccc(C(N)=O)c2)c2ccc(OCc3ccccc3)cc2)cc1,Active,inactive,–,2.2,–,–,–,inactive,77,–,–,> 100,Active,–
